Activity calls are given as the source filed them. The calls are words filed in the database; no cut-off is given here.
Key:
[1] = organism: Rattus norvegicus; test: Delta HR ratio measured as the ratio of delta HR(20 min)/delta HR (5 min); assay type: functional
Summary of the method: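 Duration-of-action index: the % heart-rate reduction at 20 min divided by that at 5 min after 5 mg/kg iv. Rats were male Chbb:THOM, pentobarbital-anesthetized and ventilated, with heart rate taken from an ECG-triggered tachograph.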

[2] = test system: Rattus norvegicus; test: Hypotensive activity was evaluated in an anesthetized rat model as percent mean aortic blood pressure(mm hg) reduction 5 min after iv injection of 5 mg/kg; assay type: functional, Artery
Summary of the method: (§1)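 In pentobarbital-anesthetized (50 mg/kg ip), artificially ventilated male Chbb:THOM rats (200-250 g), mean aortic pressure was measured through a carotid artery cannula connected to an electromechanical transducer. Readings were taken before and 5 min after 5 mg/kg iv. Values are % change from baseline, ± SEM.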

[3] = test system: Rattus norvegicus; test: Bradycardic activity was evaluated in an anesthetized rat model as percent heart rate(beats/min) reduction 20 min after iv injection of 5 mg/kg; assay type: functional
Summary of the method: (§2)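 Male Chbb:THOM rats, 200-250 g, anesthetized with pentobarbital sodium 50 mg/kg ip, with the trachea cannulated and artificial respiration given. Heart rate was recorded continuously by an ECG-triggered beat-to-beat tachograph before and at 5 and 20 min after a single iv injection of 5 mg/kg. Values are % change from pre-dose, reported ± SEM.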

[4] = test system: Rattus norvegicus; test: Bradycardic activity was evaluated in an anesthetized rat model as percent heart rate(beats/min) reduction 5 min after iv injection of 5 mg/kg; assay type: functional; summary of the method: as §2
[5] = organism: Rattus norvegicus; test: Ratio of heart rate reduction to mean arterial blood pressure reduction; assay type: functional
Summary of the method: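 Selectivity parameter S: the % heart-rate reduction divided by the % mean arterial pressure reduction, both read 5 min after 5 mg/kg iv in anesthetized, ventilated male Chbb:THOM rats. Heart rate came from an ECG-triggered tachograph and pressure from a carotid cannula.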

[6] = test system: Rattus norvegicus; test: Hypotensive activity was evaluated in an anesthetized rat model as percent mean aortic blood pressure(mm hg) reduction 5 min after iv injection of 5 mg/kg of the compound; NA=Not active; assay type: functional, organism-based; parameters: dose 5 mg/kg; settings: Artery; summary of the method: as §1
[7] = test system: Rattus norvegicus; test: Bradycardic activity was evaluated in an anesthetized rat model as percent heart rate(beats/min) reduction 5 min after iv injection of 5 mg/kg of the compound; NA=Not active; assay type: functional, organism-based; parameters: dose 5 mg/kg; summary of the method: as §2
[8] = test system: Rattus norvegicus; test: Bradycardic activity was evaluated in an anesthetized rat model as percent heart rate(beats/min) reduction 20 min after iv injection of 5 mg/kg of the compound; NA=Not active; assay type: functional, organism-based; parameters: dose 5 mg/kg; summary of the method: as §2

SMILES	Ratio [1]	Delta MAP [2] [%]	Delta HR [3] [%]	Delta HR [4] [%]	Selectivity [5]	Delta MAP [6]	Delta HR [7]	Delta HR [8]
COc1cc2c(cc1OC)CC(=O)N(CCCN(C)CCc1c[nH]c3ccc(OCc4ccccc4)cc13)CC2	0.93	-45	-46	-49	1.1	–	–	–
COc1cc2c(cc1OC)CC(=O)N(CCCN(C)CCc1c[nH]c3ccccc13)CC2	0.73	-23	-36	-50	2.2	–	–	–
COc1cc2c(cc1OC)CC(=O)N(CCCN(C)CCCc1cccs1)CC2	0.48	-20	-19	-40	2	–	–	–
COc1cc2c(cc1OC)CC(=O)N(CCCN(C)CCc1ccsc1)CC2	0.79	–	-19	-24	–	inactive	–	–
COc1cc2c(cc1OC)CC(=O)N(CCCN(C)CCn1cnc3ccccc31)CC2	1.5	–	-15	-10	–	inactive	–	–
COc1cc2c(cc1OC)CC(=O)N(CCCN(C)CCc1cccs1)CC2	0.56	-34	-16	-28	0.82	–	–	–
COc1ccc2[nH]cc(CCN(C)CCCN3CCc4cc(OC)c(OC)cc4CC3=O)c2c1	0.92	-18	-29	-32	1.8	–	–	–
COc1cc2c(cc1OC)CC(=O)N(CCCN(C)CCc1csc3cccc(OC)c13)CC2	0.72	-21	-24	-34	1.6	–	–	–
COc1cc2c(cc1OC)CC(=O)N(CCCN(C)CCc1csc3c1CCCC3)CC2	0.8	-43	-55	-69	1.6	–	–	–
COc1cc2c(cc1OC)CC(=O)N(CCCN(C)CCc1c[nH]c3ccc(Br)cc13)CC2	0.82	-34	-27	-33	0.98	–	–	–
COc1cc2c(cc1OC)CC(=O)N(CCCN(C)CCc1cncc3cc(OC)c(OC)cc13)CC2	1	–	-5	-5	–	inactive	–	–
COc1cc2c(cc1OC)CC(=O)N(CCCN(C)CCCCCc1cccs1)CC2	0.53	-15	-36	-68	4.4	–	–	–
COc1cc2c(cc1OC)CC(=O)N(CCCN(C)CCc1scnc1C)CC2	–	–	–	–	–	inactive	inactive	inactive
COc1cc2c(cc1OC)CC(=O)N(CCCN(C)CCc1ccccn1)CC2	1.1	–	-16	-15	–	inactive	–	–
COc1cc2c(cc1OC)CC(=O)N(CCCN(C)CCn1ccnc1)CC2	–	–	–	–	–	inactive	inactive	inactive
COc1cc2c(cc1OC)CC(=O)N(CCCN(C)CCc1csc3ccccc13)CC2	0.78	-55	-51	-66	1.2	–	–	–
COc1cc2c(cc1OC)CC(=O)N(CCCN(C)CCc1coc3cccc(OC)c13)CC2	0.45	-8	-14	-31	3.9	–	–	–
COc1cc2c(cc1OC)CC(=O)N(CCCN(C)CCc1cccn1C)CC2	0.59	-18	-18	-30	1.7	–	–	–
COc1cc2c(cc1OC)CC(=O)N(CCCN(C)CCCCn1ccnc1)CC2	–	–	–	–	–	inactive	inactive	inactive
COc1cc2c(cc1OC)CC(=O)N(CCCN(C)CCc1csc3ccc(Br)cc13)CC2	0.34	-41	-17	-50	1.2	–	–	–
COc1cc2c(cc1OC)CC(=O)N(CCCN(C)CCc1cc3ccccc3o1)CC2	0.67	-39	-45	-67	1.7	–	–	–

SMILES	Ratio [1]	Delta MAP [2] [%]	Delta HR [3] [%]	Delta HR [4] [%]	Selectivity [5]	Delta MAP [6]	Delta HR [7]	Delta HR [8]
COc1cc2c(cc1OC)CC(=O)N(CCCN(C)CCc1ccncc1)CC2	2.1	–	-21	-10	–	inactive	–	–
COc1cc2c(cc1OC)CC(=O)N(CCCN(C)CCCc1c[nH]c3ccccc13)CC2	0.76	-34	-47	-62	1.8	–	–	–
COc1cc2c(cc1OC)CC(=O)N(CCCN(C)Cc1csc3ccccc13)CC2	0.4	-27	-7	-18	0.66	–	–	–
COc1cc2c(cc1OC)CC(=O)N(CCCN(C)CCCc1csc3ccccc13)CC2	0.69	-46	-45	-65	1.4	–	–	–
COc1ccc(CCN(C)CCCN2CCc3cc(OC)c(OC)cc3CC2=O)cc1OC [ZATEBRADINE]	0.83	-21	-46	-56	2.6	–	–	–
COc1cc2c(cc1OC)CC(=O)N(CCCN(C)CCc1coc3ccccc13)CC2	0.72	-39	-39	-54	1.4	–	–	–
COc1cc2c(cc1OC)CC(=O)N(CCCN(C)CCCCCCc1cccs1)CC2	0.4	-26	-21	-53	2	–	–	–
COc1cc2c(cc1OC)CC(=O)N(CCCN(C)CCc1c[nH]c3ccc(O)cc13)CC2	0.49	-27	-24	-49	1.8	–	–	–
COc1cc2c(cc1OC)CC(=O)N(CCCN(C)CCCc1ccco1)CC2	0.95	-61	-18	-19	0.31	–	–	–
COc1cc2c(cc1OC)CC(=O)N(CCCN(C)Cc1c(C)noc1C)CC2	2.8	–	-14	-5	–	inactive	–	–
COc1cc2c(cc1OC)CC(=O)N(CCCN(C)CCc1cn(C)c3ccccc13)CC2	0.74	-22	-37	-50	2.3	–	–	–
COc1cc2c(cc1OC)CC(=O)N(CCCN(C)CCc1csc3cc(O)ccc13)CC2	0.74	-29	-37	-50	1.7	–	–	–
COc1cc2c(cc1OC)CC(=O)N(CCCN(C)CCc1csc3cc(OC)c(OC)cc13)CC2	0.71	-17	-17	-24	1.4	–	–	–
COc1cc2c(cc1OC)CC(=O)N(CCCN(C)CCc1ccco1)CC2	0.92	-52	-11	-12	0.23	–	–	–
COc1cc2c(cc1OC)CC(=O)N(CCCN(C)CCc1csc3ccc(C)cc13)CC2	0.75	-36	-38	-51	1.4	–	–	–
COc1cc2c(cc1OC)CC(=O)N(CCCN(C)CCc1csc3cc(OS(C)(=O)=O)ccc13)CC2	0.8	-21	-40	-50	2.4	–	–	–
COc1cc2c(cc1OC)CC(=O)N(CCCN(C)CCc1cccnc1)CC2	1.5	-11	-18	-12	1.1	–	–	–
COc1cc2c(cc1OC)CC(=O)N(CCCN(C)CCc1cc(C)sc1C)CC2	0.65	-36	-40	-61	1.7	–	–	–
COc1cc2c(cc1OC)CC(=O)N(CCCN(C)CCCCc1cccs1)CC2	0.39	-2	-24	-61	2.3	–	–	–
COc1ccc2c(CCN(C)CCCN3CCc4cc(OC)c(OC)cc4CC3=O)coc2c1	0.58	-35	-34	-59	1.7	–	–	–

Reference: ChEMBL document CHEMBL1125645, “Specific bradycardic agents. 2. Heteroaromatic modifications in the side chain of specific bradycardic benzazepinones: chemistry, pharmacology, and structure-activity relationships” (1991)
